Assay results collected from several papers.
Target: RAC-alpha serine/threonine-protein kinase (AKT1, Homo sapiens, UniProt P31749)

The remaining activity of Nc1nc(NC2CCCCC2)sc1C(=O)c1ccccc1 is reported as 85% (enzyme activity, inhibitor; 10 µM).
The activity vs control of COc1cc(/C=C/C(=O)CC(=O)/C=C/c2ccc(O)c(OC)c2)ccc1O is reported as 102% (enzyme activity, inhibitor; 1 µM).
O=C1NC(=O)c2cc(Nc3ccc(F)cc3)c(Nc3ccc(F)cc3)cc21 has a remaining signal of 94.8% (cell-free assay; 0.5 µM).
The activity vs control of Cc1cc(NC(=O)c2cccc3cc(-c4cccc5[nH]nc(N)c45)ccc23)ccc1F is reported as 107% (enzyme activity, inhibitor; 0.1 µM).
Cn1cnc(Br)c1C1=CN(c2ncnc3[nH]cnc23)CCS1 has an inhibition of 26.5% (enzyme activity, inhibitor, radiometric; 50 nM).
CN(C)C1CCN(CC#Cc2nn(C3CCCC3)c3nc(NCc4ccccc4)ncc23)C1 (stereo not drawn) gave an inhibition of 7% (enzyme activity, inhibitor, FRET; 10 µM).
For COc1cc2ncnc(Nc3ccc(Oc4ccccc4)c(C)c3C)c2cc1OC, the inhibition was 2% (enzyme activity, inhibitor; 1 µM).
With CC(C)(C)C(=O)c1sc(NC2CCCCC2)nc1N the remaining activity was 90% (enzyme activity, inhibitor; 10 µM).
The remaining binding of C[C@@H]1CN(c2cc(-c3nn(C)c4ccc(OC5(C)CC5)cc34)ncn2)C[C@H](C)O1 is reported as 100% (cell-free assay, competition with immobilised ligand; 1 µM).
For CC/C(=N\NC(=O)NCc1cccc(O)c1)c1ccc(O)c(C)c1O, the inhibition was 0.1% (enzyme activity, inhibitor; 0.1 µM).
C[C@@H]1CCN(C(=O)CC#N)C[C@@H]1N(C)c1ncnc2[nH]ccc12 gave a remaining signal of 90.3% (cell-free assay, inhibitor; 0.5 µM).
With FC(F)(F)Oc1cccc(-c2cnc3ccc(-c4ccncc4)nn23)c1 the activity vs control was 104% (enzyme activity, inhibitor, radiometric; 5 µM).
For CNC(=O)c1cc(Oc2ccc(NC(=O)Nc3ccc(Cl)c(C(F)(F)F)c3)cc2)ccn1, the inhibition was -3% (enzyme activity, inhibitor; 10 µM).
With CC1=C(C#N)[C@@H](c2ccc3[nH]nc(C)c3c2)C(C#N)=C(c2ccc(Cl)cc2)N1 the remaining binding was 100% (cell-free assay, competition with immobilised ligand; 1 µM).
O=C(Nc1cnn(-c2csc(C(=O)NC3COC3)c2)c1)Nc1c(F)cccc1Cl gave a remaining activity of 105% (enzyme activity, inhibitor; 5 µM).
For Cc1ccc(Nc2nccc(N(C)c3ccc4c(C)n(C)nc4c3)n2)cc1S(N)(=O)=O, the inhibition was -7% (enzyme activity, inhibitor; 0.3 µM).
CCCOc1ccc([C@H]2[C@H](C(=O)O)[C@@H](c3ccc4c(c3)OCO4)CN2CC(=O)Nc2c(CC)cccc2CC)cc1 gave a remaining binding of 97% (cell-free assay, competition with immobilised ligand; 1 µM).
For CC(C)(O)[C@H]1CC[C@H](Nc2ccc3ncc(-c4cccc(C(F)(F)F)c4)n3n2)CC1, the remaining activity was 93.2% (enzyme activity, inhibitor; 1 µM).
COc1ccc2c(c1)O[C@@H](c1ccc(OC)c(OC)c1)C[C@H]2NC(=O)C1(c2ccc3c(c2)OC(F)(F)O3)CC1 has a remaining binding of 100% (cell-free assay, competition with immobilised ligand; 1 µM).
With Cc1ccc(NC(=O)c2ccc(C)c(C(F)(F)F)c2)cc1C#Cc1nn(C2CCC(O)CC2)c2ncnc(N)c12 (stereo not drawn) the remaining signal was 101% (cell-free assay; 10 µM).
The inhibition of CCOc1cc(-c2nncn2C)ccc1Nc1ncc2cc(C)nc(NCC(C)(C)C)c2n1 is reported as less than 15% (enzyme activity, inhibitor, FRET; 1 µM).
The remaining activity of Cc1sc(C(=O)NC2COC2)cc1-n1cc(NC(=O)Nc2c(F)cccc2Cl)cn1 is reported as 105% (enzyme activity, inhibitor; 10 µM).
The inhibition of CS(=O)(=O)Nc1cccc(-c2csc(NC(=O)CSc3nc4nccnc4c(=O)n3CCc3ccccc3)n2)c1 is reported as 1% (enzyme activity, inhibitor; 10 µM).
With Cc1nc(C2CCN(C(=O)c3ccc(OC(F)(F)F)cc3N)CC2)c2ncc(N3CCN(C)CC3)cc2n1 the remaining binding was 100% (cell-free assay, competition with immobilised ligand; 1 µM).
CCCS(=O)(=O)Nc1ccc(F)c(C(=O)c2c[nH]c3ncc(-c4ccc(Cl)cc4)cc23)c1F has an inhibition of less than 20% (enzyme activity, inhibitor; 1 µM).
CNC(=O)Nc1ccc2c(c1)[C@@]1(CC2)OC(=O)N(CC(=O)N(Cc2ccc(F)cc2)[C@@H](C)C(F)(F)F)C1=O has a remaining binding of 77% (cell-free assay, competition with immobilised ligand; 1 µM).
The remaining signal of O=C1Nc2ccc(Cl)cc2C1=Cc1cc(Cl)c(O)c(Cl)c1 is reported as 97.9% (cell-free assay; 0.5 µM).
For Cn1cncc1C1=CN(c2ncnc3[nH]cnc23)CCS1, the inhibition was 83.7% (enzyme activity, inhibitor, radiometric; 2 µM).
With FC(F)c1nc2ccccc2n1-c1nc(N2CCOCC2)nc(N2CCOCC2)n1 the remaining activity was 123% (enzyme activity, inhibitor; 10 µM).
The remaining signal of Oc1ccc(-c2nc(-c3ccncc3)c(-c3ccc(F)cc3)[nH]2)cc1 is reported as 101% (cell-free assay; 0.5 µM).
With O=C1CCc2cc(Nc3cc(OC4CCOCC4)c([N+](=O)[O-])cc3Cl)ccc2N1 the remaining binding was 98% (cell-free assay, competition with immobilised ligand; 1 µM).
The remaining activity of Cc1ccc(C(=O)Nc2ccc(CN3CCN(C)CC3)c(C(F)(F)F)c2)cc1C#Cc1cnc2cccnn12 is reported as 65% (enzyme activity, inhibitor; 23.5 nM).
Cc1c(NC(=O)c2cc(C(N)=O)nc3cc(F)ccc23)c(C(F)(F)F)nn1Cc1ccc(C#N)cc1 has a remaining binding of 91% (cell-free assay, competition with immobilised ligand; 1 µM).
With Cc1cnc(NC2CCOCC2)nc1-n1cnc(C(=O)NC(CN)c2cc(F)cc(Cl)c2)c1 (stereo not drawn) the remaining activity was 89% (enzyme activity, inhibitor, radiometric; 1 µM).
For N#CCCc1ccc2c(c1)-c1[nH]c3ccc([N+](=O)[O-])cc3c1CC(=O)N2, the remaining signal was 111% (cell-free assay; 0.5 µM).
With COc1cc(Nc2cnc(C#N)c(O[C@H](C)CN(C)C)n2)ncc1-c1cnn(C)c1 the remaining activity was 87% (enzyme activity, inhibitor, radiometric; 10 µM).
